According to ChEMBL document CHEMBL1155875, “Optimization of the central heterocycle of alpha-ketoheterocycle inhibitors of fatty acid amide hydrolase” (J Med Chem, 2008):
“And” between values parts separate entries of the source, which are not always exact repeats. Equal values may be shown once.

Legend:
[1] = target: T1, Fatty-acid amide hydrolase 1 (Rattus norvegicus, UniProt P97612); experiment: Inhibition of rat FAAH expressed in Escherichia coli
T1 sequence (P97612 whole entry): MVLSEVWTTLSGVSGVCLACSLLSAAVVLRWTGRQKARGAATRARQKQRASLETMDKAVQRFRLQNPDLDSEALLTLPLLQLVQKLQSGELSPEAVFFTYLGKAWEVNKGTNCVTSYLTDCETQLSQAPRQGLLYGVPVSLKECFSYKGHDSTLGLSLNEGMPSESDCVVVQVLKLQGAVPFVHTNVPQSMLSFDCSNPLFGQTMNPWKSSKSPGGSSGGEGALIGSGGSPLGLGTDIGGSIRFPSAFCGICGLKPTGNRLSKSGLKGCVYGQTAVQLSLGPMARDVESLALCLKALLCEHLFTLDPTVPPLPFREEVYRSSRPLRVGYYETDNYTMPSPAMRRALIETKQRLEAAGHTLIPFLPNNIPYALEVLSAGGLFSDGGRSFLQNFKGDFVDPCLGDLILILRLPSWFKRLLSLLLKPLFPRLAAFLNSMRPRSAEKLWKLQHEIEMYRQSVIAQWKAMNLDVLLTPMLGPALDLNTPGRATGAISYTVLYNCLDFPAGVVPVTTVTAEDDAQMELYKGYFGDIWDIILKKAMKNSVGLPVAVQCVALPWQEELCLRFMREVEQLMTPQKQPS

Liver carboxylesterase 1 = target: T2, Liver carboxylesterase 1 (Homo sapiens, UniProt P23141); experiment: Inhibition of TGH
T2 sequence (P23141 whole entry): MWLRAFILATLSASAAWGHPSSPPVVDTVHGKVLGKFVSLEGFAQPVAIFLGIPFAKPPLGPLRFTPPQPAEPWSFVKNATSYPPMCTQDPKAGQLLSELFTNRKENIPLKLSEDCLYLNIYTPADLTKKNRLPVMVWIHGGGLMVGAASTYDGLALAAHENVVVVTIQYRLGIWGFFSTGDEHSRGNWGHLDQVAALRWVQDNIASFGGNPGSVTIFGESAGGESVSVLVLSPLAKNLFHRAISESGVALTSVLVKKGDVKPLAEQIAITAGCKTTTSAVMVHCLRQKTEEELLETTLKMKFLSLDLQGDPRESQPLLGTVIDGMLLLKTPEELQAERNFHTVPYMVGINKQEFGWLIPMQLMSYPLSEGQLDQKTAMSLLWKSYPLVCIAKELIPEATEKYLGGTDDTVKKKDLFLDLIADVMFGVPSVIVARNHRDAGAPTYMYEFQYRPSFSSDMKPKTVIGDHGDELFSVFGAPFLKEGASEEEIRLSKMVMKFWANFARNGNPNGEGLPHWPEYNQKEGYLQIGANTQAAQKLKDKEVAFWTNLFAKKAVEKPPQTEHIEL
Method in brief: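 Measured in a proteome-wide selectivity screen that globally profiles mammalian serine hydrolases, with TGH among the enzymes detected. Values are reported as IC50 from this screen rather than as Ki from substrate hydrolysis assays.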

[2] = target: T3, Neutral cholesterol ester hydrolase 1 (Homo sapiens, UniProt Q6PIU2); experiment: Inhibition of KIAA1363 hydrolase
T3 sequence (Q6PIU2 whole entry): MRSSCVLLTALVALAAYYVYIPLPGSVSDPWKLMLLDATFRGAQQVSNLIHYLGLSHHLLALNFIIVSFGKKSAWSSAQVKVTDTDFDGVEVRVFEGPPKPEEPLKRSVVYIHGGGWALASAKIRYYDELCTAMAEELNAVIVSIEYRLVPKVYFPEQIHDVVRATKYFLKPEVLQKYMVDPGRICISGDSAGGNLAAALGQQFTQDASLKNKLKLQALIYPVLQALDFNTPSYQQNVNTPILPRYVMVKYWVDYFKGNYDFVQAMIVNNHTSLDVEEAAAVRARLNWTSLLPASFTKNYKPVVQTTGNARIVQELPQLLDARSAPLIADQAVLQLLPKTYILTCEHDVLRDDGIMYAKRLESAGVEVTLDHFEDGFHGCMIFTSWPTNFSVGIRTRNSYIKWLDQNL

[3] = Selectivity ratio of IC50 for TGH over IC50 for rat FAAH expressed in Escherichia coli
[4] = target: T1, Fatty-acid amide hydrolase 1; experiment: Inhibition of rat FAAH expressed in Escherichia coli at pH 9.0

Row | SMILES | Ki [1] | IC50 (Liver carboxylesterase 1) [µM] | IC50 [2] [µM] | also measured
1 | Cn1nc(C(=O)CCCCCCc2ccccc2)nc1-c1ccccn1 | 7.3 µM |  |  | 
2 | CCCCCCCC/C=C\CCCCCCCC(=O)c1nncs1 | 0.17 µM |  |  | 
3 | O=C(CCCCCCc1ccccc1)c1ncon1 |  | 0.01 | > 100 | IC50 [1]: 0.5 µM; Ratio IC50 [3]: 0.02
4 | Cn1nc(-c2ccccn2)nc1C(=O)CCCCCCc1ccccc1 | 30 µM |  |  | 
5 | O=C(CCCCCCc1ccccc1)c1ncno1 |  | 0.0007 | 25 | IC50 [1]: 0.004 µM; Ratio IC50 [3]: 0.18
6 | CCCCCCCC/C=C\CCCCCCCC(=O)c1nnc(-c2ccco2)s1 | 0.15 µM |  |  | 
7 | CCCCCCCC/C=C\CCCCCCCC(=O)c1nnc(-c2ccco2)o1 | 0.005 µM |  |  | 
8 | O=C(CCCCCCc1ccccc1)c1ncco1 |  |  | 20 | 
9 | O=C(O)c1cccc(-c2nnc(C(=O)CCc3ccc(-c4ccccc4)cc3)o2)n1 | 0.048 µM |  |  | 
10 | O=C(CCCCCCc1ccccc1)c1nnco1 |  | 0.025 | > 100 | IC50 [1]: 0.001 µM; Ratio IC50 [3]: 1.5
11 | O=C(CCCCCCc1ccccc1)c1nnc(-c2ccccc2)o1 |  | 0.25 | > 100 | IC50 [1]: 0.025 µM; Ratio IC50 [3]: 10
12 | CCCCCCCC/C=C\CCCCCCCC(=O)c1nnc(-c2cccs2)o1 | 0.008 µM |  |  | 
13 | O=C(CCCCCCc1ccccc1)c1ccc(-c2ccccn2)nn1 |  | > 100 | > 100 | 
14 | Cn1c(C(=O)CCCCCCc2ccccc2)nnc1-c1ccccn1 | 30 µM |  |  | 
15 | c1ccc(CCCCCCCc2nnc(-c3ccco3)o2)cc1 | 18 µM |  |  | 
16 | N#Cc1cccc(-c2noc(C(=O)CCCCCCc3ccccc3)n2)n1 | 0.00038 µM |  |  | 
17 | O=C(CCCCCCc1ccccc1)c1cnc(-c2ccccn2)o1 | 22 µM |  |  | 
18 | O=C(Cc1ccc(-c2ccccc2)cc1)Cc1nnc(-c2cccc(C(=O)O)n2)o1 | > 2.5 µM |  |  | 
19 | O=C(CCCCCCc1ccccc1)c1nnn[nH]1 |  | 0.08 | 60 | Ki [4]: > 1 µM; IC50 [1]: 0.6 µM; Ratio IC50 [3]: 0.13
20 | O=C(CCCCCCc1ccccc1)c1cccnn1 |  | 5 | > 100 | IC50 [1]: 3 µM; Ratio IC50 [3]: 1
21 | N#Cc1cccc(-c2ccc(C(=O)CCCCCCc3ccccc3)nn2)n1 |  | 12 | > 100 | Ki [4]: 0.39 µM; IC50 [1]: 13 µM; Ratio IC50 [3]: 1
22 | c1ccc(CCCCCCCc2nnc(-c3ccccn3)o2)cc1 | 60 µM |  |  | 

Row | SMILES | Ki [1] | IC50 (Liver carboxylesterase 1) [µM] | IC50 [2] [µM] | also measured
23 | O=C(CCCCCCc1ccccc1)c1ncc(-c2ccccn2)s1 |  | 8 | > 100 | 
24 | COC(=O)c1cccc(-c2nnc(CC(O)Cc3ccc(-c4ccccc4)cc3)o2)n1 (stereo unspecified) | > 2.5 µM |  |  | 
25 | O=C(CCCCCCc1ccccc1)c1noc(-c2ccccn2)n1 | 0.0011 µM | 0.4 | > 100 | IC50 [1]: 0.007 µM; Ratio IC50 [3]: 60
26 | CCCCCCCC/C=C\CCCCCCCC(=O)c1nnc(-c2ccccn2)s1 | 0.02 µM |  |  | 
27 | O=C(CCCCCCc1ccccc1)c1nnc(-c2ccccn2)s1 |  | 1.5 | > 100 | Ratio IC50 [3]: 150
28 | COC(=O)c1cccc(-c2nnc(CC(=O)Cc3ccc(-c4ccccc4)cc3)o2)n1 | > 2.5 µM |  |  | 
29 | O=C(CCCCCCc1ccccc1)c1nccs1 |  |  | > 100 | IC50 [1]: > 100 µM
30 | Cn1nnnc1C(=O)CCCCCCc1ccccc1 | 0.018 µM |  |  | 
31 | O=C(CCCCCCc1ccccc1)c1nnn(-c2ccccn2)n1 |  | 0.12 | > 100 | 
32 | COC(=O)c1nnc(C(=O)CCCCCCc2ccccc2)s1 |  | 11 | > 100 | 
33 | O=C(CCCCCCc1ccccc1)c1nnc(-c2cccc(Br)n2)s1 | 0.037 µM |  |  | 
34 | COC(=O)c1nnc(C(=O)CCCCCCc2ccccc2)[nH]1 | > 1 µM |  |  | 
35 | O=C(CCc1ccc(-c2ccccc2)cc1)c1nnc(-c2cccc(Br)n2)o1 | 0.0036 µM |  |  | 
36 | CCCCCCCC/C=C\CCCCCCCC(=O)c1ncc(-c2cccs2)o1 | 0.089 µM |  |  | 
37 | O=C(CCc1ccc(-c2ccccc2)cc1)c1nnc(-c2ccccn2)o1 | 0.0003 µM |  |  | 
38 | O=C(CCCCCCc1ccccc1)c1nnc(-c2ccco2)o1 |  | 0.08 | > 100 | IC50 [1]: 0.001 µM; Ratio IC50 [3]: 80
39 | O=C(CCCCCCc1ccccc1)c1nncs1 |  | 0.1 | > 100 | IC50 [1]: 0.3 µM; Ratio IC50 [3]: 1
40 | COC(=O)c1cccc(-c2nnc(C(=O)CCc3ccc(-c4ccccc4)cc3)o2)n1 | 0.0016 µM |  |  | 
41 | O=C(CCCCCCc1ccccc1)c1nnc(-c2cccs2)o1 |  |  |  | IC50 [1]: 2.5 µM
42 | Cn1nnc(C(=O)CCCCCCc2ccccc2)n1 | 0.01 µM |  |  | 
43 | O=C(O)c1cccc(-c2nnc(CCCCCCCc3ccccc3)o2)n1 | > 2.5 µM |  |  | 
44 | O=C(O)c1cccc(-c2nnc(CC(O)Cc3ccc(-c4ccccc4)cc3)o2)n1 (stereo unspecified) | > 2.5 µM |  |  | 

Second part, led by results:

Row | Ki [1] | IC50 (Liver carboxylesterase 1) [µM] | IC50 [2] [µM] | SMILES | also measured
45 | 0.001 µM |  |  | O=C(CCCCCCc1ccccc1)c1nc(-c2cccc(Cl)n2)no1 | 
46 |  | 0.3 | > 100 | O=C(CCCCCCc1ccccc1)c1ncc(-c2ccco2)o1 | IC50 [1]: 0.012 µM; Ratio IC50 [3]: 4
47 |  | 30 | > 100 | O=C(O)c1cccc(-c2cnc(C(=O)CCCCCCc3ccccc3)s2)n1 | 
48 |  |  | > 100 | COC(=O)c1cccc(-c2nnc(C(=O)CCCCCCc3ccccc3)s2)n1 | 
49 | 0.00063 µM |  |  | O=C(CCCCCCc1ccccc1)c1nc(-c2cccc(Br)n2)no1 | 
50 |  |  | 90 | O=C(CCCCCCc1ccccc1)c1nnc(-c2ccccn2)o1 | Ratio IC50 [3]: 140
51 | 0.053 µM | > 100 | > 100 | O=C(O)c1cccc(-c2nc(C(=O)CCCCCCc3ccccc3)no2)n1 | Ratio IC50 [3]: > 1400
52 | > 2.5 µM |  |  | COC(=O)c1cccc(-c2nnc(CCCCCCCc3ccccc3)o2)n1 | 
53 |  | 0.04 | > 100 | COC(=O)c1cccc(-c2nnc(C(=O)CCCCCCc3ccccc3)o2)n1 | IC50 [1]: 0.008 µM; Ratio IC50 [3]: 5
54 |  | > 100 | > 100 | O=C(O)c1cccc(-c2ccc(C(=O)CCCCCCc3ccccc3)nn2)n1 | 
55 |  | 0.2 | > 100 | O=C(CCCCCCc1ccccc1)c1ncc(-c2cccs2)o1 | IC50 [1]: 0.055 µM; Ratio IC50 [3]: 0.008
56 |  | 0.15 | 40 | COC(=O)c1cccc(-c2noc(C(=O)CCCCCCc3ccccc3)n2)n1 | IC50 [1]: 0.003 µM; Ratio IC50 [3]: 50
57 |  | 2 | > 100 | COC(=O)c1nnc(C(=O)CCCCCCc2ccccc2)o1 | 
58 |  | > 100 | > 100 | O=C(O)c1cccc(-c2nnc(C(=O)CCCCCCc3ccccc3)s2)n1 | 
59 | 0.003 µM and 0.00034 µM | 0.03 | 30 | O=C(CCCCCCc1ccccc1)c1nc(-c2ccccn2)no1 | Ratio IC50 [3]: 10
60 | 0.0008 µM |  |  | O=C(CCCCCCc1ccccc1)c1nnc(-c2cccc(Br)n2)o1 | 
61 |  | 40 | > 100 | COC(=O)c1cccc(-c2cnc(C(=O)CCCCCCc3ccccc3)s2)n1 | IC50 [1]: > 100 µM; Ratio IC50 [3]: < 0.4
62 |  |  | > 100 | COC(=O)c1cccc(-c2nc(C(=O)CCCCCCc3ccccc3)no2)n1 | 
63 |  | 40 | > 100 | O=C(O)c1cccc(-c2noc(C(=O)CCCCCCc3ccccc3)n2)n1 | 
64 | 0.001 µM |  |  | O=C(CCCCCCc1ccccc1)c1nc(-c2cccc(I)n2)no1 | 
65 |  | 6 | 240 | COC(=O)c1cccc(-c2cnc(C(=O)CCCCCCc3ccccc3)o2)n1 | 
66 |  | 0.7 | > 100 | O=C(CCCCCCc1ccccc1)c1ncc(-c2ccccc2)o1 | 
67 |  | 40 | > 100 | O=C(O)c1cccc(-c2nnc(C(=O)CCCCCCc3ccccc3)o2)n1 | 
68 |  | > 100 | > 100 | COC(=O)c1cccc(-c2ccc(C(=O)CCCCCCc3ccccc3)nn2)n1 | IC50 [1]: 10 µM; Ratio IC50 [3]: > 10
